Compound activity deposited in PubChem by several laboratories.
L929 necroptosis: L929 zVAD cell death inhibition. L929 zVAD necroptosis rescue, ATP luminescence, 24 h; with zVAD 60 µM. viability rescue, % at 10 µM. 220,000 compounds, 0.38% hits. AID 1377;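 active = activation, scaled between plate controls, above about 75%, limit read from the data; inactive = activation under that limit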;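 also: 0% = zVAD with DMSO and 100% = DMSO alone without zVAD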
Rad51 HR inh: Rad51 (human) homologous recombination inhibition | Q06609 | hRad51 DNA strand exchange, fluorescence dequenching | inhibition, % at 10 µM | 200,000 compounds, 0.085% hits;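 active = inhibition above 40% at the single screening dose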;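 also: 0% = DMSO control wells and 100% = blanks with heterologous ssDNA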
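material = hRad51 filaments on single-stranded DNA | timing = filaments 15 min 37 °C, then compound 30 min | signal = FRET fluorescence dequenching, excitation 485 nm, emission 520 nm | benchmarks = control wells and blank wells on each plate | evaluation = percent inhibition relative to plate controls and blanks | compound = 10 µM final, single point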
Efa HMGR inh: blocks class II HMG-CoA reductase of Enterococcus faecalis | inhibition, % at 10 µM | purified E. faecalis HMGR, NADPH absorbance 340 nm kinetic | 190,000 compounds, 0.41% hits;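 active = inhibition above a set limit, the median over all tested compounds plus 3 SD, cut at about 9.5% in these data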;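 also: enzyme runs in reverse so mevalonate oxidation gives rising NADPH absorbance; 0% = complete reaction with DMSO and 100% = background rate lacking mevalonate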
TNF death inh: TNF-alpha cell death inhibition in Jurkat FADD-/- cells. Jurkat FADD-/- TNF necroptosis rescue, ATP luminescence, 24 h; 0 = TNF only, 100 = no-TNF cells. activation (protection from cell death), % at 10 µM. 220,000 compounds, 0.068% hits;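 active = activation, meaning protection from cell death, of at least 50% relative to plate controls; inactive = activation below 50%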;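 also: necroptosis triggered by 40 ng/mL TNF-alpha added together with compound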
PERK inhibitor: inhibitors of human PERK kinase; Q9NZJ5; 220,000 compounds, 0.17% hits; inhibition, % at 5.6 µM; CHO PERK-DD fusion, SEAP luminescence translation reporter;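 active = inhibition above the mean inhibition of all tested compounds plus 3 SD, set separately per screening campaign, cut at about 2.9% in these data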;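 also: PERK kinase domain activated by AP20187 dimerizer at 100 nM; 0% = DMSO with dimerizer and 100% = rapamycin at 8.4 µM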
zVAD necrop conf: confirmed blocker of zVAD induced death in L929 cells | shares compounds with L929 necroptosis | L929 zVAD-induced necroptosis rescue, ATP luminescence, 24 h | activation (protection from necroptosis), % at 10 µM | 760 compounds, 16% hits | AID 463117;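 active = mean protection from necroptosis of at least 50% over duplicate tests; inactive = mean protection below 50%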;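 also: 0% = cells with zVAD alone and 100% = vehicle cells without zVAD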
Numbers without * were called inactive. Hits are enriched below; roughly 1% of the tested compounds scored in any of these assays.

`O=[N+]([O-])c1cccc2c([As](=O)(O)O)cccc12` gave L929 necroptosis 0, Rad51 HR inh -5, TNF death inh 1 and PERK inhibitor 2.
For CS(=O)(=O)c1ccc(C2=C(c3ccccc3)C(=O)OC2)cc1 the results were Rad51 HR inh -4.
Screening CN1CC[C@@H](c2ccc(F)cc2)[C@H](COc2ccc3c(c2)OCO3)C1 returned Rad51 HR inh -3.
`COc1ccc(CC2c3cc(OC)c(OC)cc3CCN2C)cc1OC` (stereo not given) gave L929 necroptosis 0, Rad51 HR inh 11, Efa HMGR inh 0, TNF death inh -1 and PERK inhibitor -1.
Screening O=C(NC1CCCCC1)[C@@H]1CC=C[C@@H]2CCN(Cc3ccccc3)C(=O)[C@@H]21 returned Rad51 HR inh 4.
`Cc1ccc2c(c1)C1CN(C)CCC1N2C(=O)/C(C#N)=C/c1ccc2c(c1)OCO2` (stereo not given) gave L929 necroptosis -1, Rad51 HR inh -12, Efa HMGR inh 1, TNF death inh -6 and PERK inhibitor 1.
For C[C@H]1C[C@@H](C)C(=O)[C@@H]([C@H](O)CC2CC(=O)NC(=O)C2)C1 the results were L929 necroptosis 77*, Rad51 HR inh 1, Efa HMGR inh -4, TNF death inh -2, PERK inhibitor 0 and zVAD necrop conf 80*.
CCc1ccc(C(=O)C23CN4CN(CN(C4)C2)C3)cc1 was read as L929 necroptosis 0, Rad51 HR inh 8, Efa HMGR inh 12*, TNF death inh -1 and PERK inhibitor 0.
COC(=O)[C@H]1C[C@@H]1[C@H](NP(=O)(c1ccccc1)c1ccccc1)c1ccccc1 was read as L929 necroptosis -1, Rad51 HR inh 0, Efa HMGR inh -3, TNF death inh 0 and PERK inhibitor -1.
`CNC(=O)O/N=C/c1nn(C(=O)C(C)(C)C)cc1Br` gave L929 necroptosis 1, Rad51 HR inh 22, TNF death inh 4 and PERK inhibitor 3.2*.
For O=C(O)[C@@H]1C[C@H]1[C@@H](NP(=O)(c1ccccc1)c1ccccc1)c1ccccc1 the results were L929 necroptosis 4, Rad51 HR inh -2, Efa HMGR inh 21*, TNF death inh 1 and PERK inhibitor 1.
Cc1nn(Cc2ccccc2)c(C)c1C(=O)NCc1ccccc1F was read as L929 necroptosis 0, Rad51 HR inh 44*, Efa HMGR inh -4, TNF death inh 1 and PERK inhibitor 0.
`CC(=O)CC(=O)C1C(=O)N(C)C(=O)N(C)C1=O` gave L929 necroptosis 3, Rad51 HR inh 0, Efa HMGR inh 11*, TNF death inh 2 and PERK inhibitor 1.
Screening CCCCC(CC)CNCC(O)c1ccccc1 (stereo not given) returned L929 necroptosis -1, Rad51 HR inh -10, Efa HMGR inh 15*, TNF death inh 1 and PERK inhibitor -1.
For c1ccc(C2CC3CC4(CCCC4)N2O3)cc1 (stereo not given) the results were L929 necroptosis 30, Rad51 HR inh 6, Efa HMGR inh 0, TNF death inh 94* and PERK inhibitor 0.
`O=C1Nc2ccccc2/C1=C/c1cnc[nH]1` gave L929 necroptosis 86*, Rad51 HR inh -1, Efa HMGR inh -3, TNF death inh -22, PERK inhibitor 0 and zVAD necrop conf 79*.
Screening CC1=CC(C)C(COC(N)=O)(COC(N)=O)C(C)C1 (stereo not given) returned L929 necroptosis 0, Rad51 HR inh 48*, Efa HMGR inh 1, TNF death inh -3 and PERK inhibitor 2.
For CCOC(=O)C(O)(c1ccc(NC(=O)NC)cc1)C(F)(F)F (stereo not given) the results were L929 necroptosis 0, Rad51 HR inh -3, TNF death inh 0 and PERK inhibitor 0.
Screening O=c1[nH]c(=O)n(-c2cccc(Cl)c2)c(O)c1/C=N/c1ccccn1 returned L929 necroptosis 0, Rad51 HR inh -4, Efa HMGR inh -10, TNF death inh -5 and PERK inhibitor 0.
Cc1nn(Cc2ccccc2)c(C)c1C(=O)O was read as L929 necroptosis 2, Rad51 HR inh 4, Efa HMGR inh -4, TNF death inh -1 and PERK inhibitor 0.
For O=c1[nH]c(N2CCN(Cc3ccc4c(c3)OCO4)CC2)nc2c1CCC2 the results were L929 necroptosis 0, Rad51 HR inh 84*, Efa HMGR inh -3, TNF death inh -1 and PERK inhibitor 1.
Screening CCCCNC(=S)N1CCn2cccc2C1c1cccnc1 (stereo not given) returned L929 necroptosis 1, Rad51 HR inh 2, Efa HMGR inh 11*, TNF death inh 1 and PERK inhibitor 0.
For Cc1cccc(N/N=C(\C(N)=O)C2=NC(C)(C)Cc3ccccc32)c1 the results were L929 necroptosis 74, Rad51 HR inh 7, Efa HMGR inh -7, TNF death inh 2 and PERK inhibitor 0.
For CC[N+](C)(CC)CCCCOc1ccc2c(c1)C(=O)c1cc(OCCCC[N+](C)(CC)CC)ccc1-2 the results were L929 necroptosis 0, Rad51 HR inh 42*, TNF death inh 0 and PERK inhibitor -1.
For Fc1ccccc1N1CCN(Cc2ccc3c(c2)OCO3)CC1 the results were L929 necroptosis -1, Rad51 HR inh -2, Efa HMGR inh -3, TNF death inh 2 and PERK inhibitor 1.
Screening CNC(=S)N1CCn2cccc2C1c1cccnc1 (stereo not given) returned L929 necroptosis -1, Rad51 HR inh 3, Efa HMGR inh 2, TNF death inh 1 and PERK inhibitor 1.
For COc1ccc(C[C@@H]2c3cc(O)c(OC)cc3CCN2C)cc1O the results were L929 necroptosis 1, Rad51 HR inh -2, Efa HMGR inh 20*, TNF death inh 2 and PERK inhibitor 0.
Screening COc1ccc(CNC(=O)C(NC(C)=O)C(C)C)cc1OC (stereo not given) returned L929 necroptosis 0, Rad51 HR inh 10, Efa HMGR inh -1, TNF death inh 0 and PERK inhibitor 0.
COc1ccc2nc(/N=C/c3c(O)n(-c4cccc(Cl)c4)c(=O)[nH]c3=O)sc2c1 was read as L929 necroptosis 0, Rad51 HR inh -14, Efa HMGR inh -1, TNF death inh -7 and PERK inhibitor 2.9*.
Screening CC(C)Oc1cccc(NC(=O)c2cccn(Cc3ccc4c(c3)OC(F)(F)O4)c2=O)c1 returned L929 necroptosis 0, Rad51 HR inh -7, Efa HMGR inh 14*, TNF death inh -1 and PERK inhibitor 1.
Screening O=C1NC(=O)N(c2cccc(Br)c2)C(=O)/C1=C/c1ccsc1 returned L929 necroptosis 3, Rad51 HR inh -25, Efa HMGR inh -1, TNF death inh 0 and PERK inhibitor 2.
Screening CC1CCC(NCC(O)c2ccccc2)CC1 (stereo not given) returned L929 necroptosis 0, Rad51 HR inh 8, Efa HMGR inh 0, TNF death inh 0 and PERK inhibitor 0.
